ChEMBL document CHEMBL2016495, “Design and synthesis of potent, isoxazole-containing renin inhibitors” (Bioorg Med Chem Lett, 2012)
pIC50, pKi: −log10 of the molar value.

Columns and labels:
Renin [1] = target: T1, Renin (Homo sapiens, UniProt P00797); assay: Inhibition of human recombinant renin using DNP-Lys-His-Pro-Phe-His-Leu-Val-Ile-His-D,L-Amp as substrate after 3 hrs by fluorescence analysis
T1 sequence (P00797 whole entry): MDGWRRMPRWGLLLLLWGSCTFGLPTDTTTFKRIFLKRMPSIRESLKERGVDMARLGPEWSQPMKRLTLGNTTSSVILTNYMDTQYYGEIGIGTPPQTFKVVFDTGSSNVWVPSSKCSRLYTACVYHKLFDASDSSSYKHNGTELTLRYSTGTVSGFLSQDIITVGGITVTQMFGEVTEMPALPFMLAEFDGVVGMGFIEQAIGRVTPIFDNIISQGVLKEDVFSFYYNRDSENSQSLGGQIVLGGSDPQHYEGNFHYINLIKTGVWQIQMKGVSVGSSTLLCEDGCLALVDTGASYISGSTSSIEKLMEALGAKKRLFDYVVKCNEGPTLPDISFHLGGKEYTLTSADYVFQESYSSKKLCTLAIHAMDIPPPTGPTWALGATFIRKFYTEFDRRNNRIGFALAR
How it was run: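 Recombinant human renin at 100 pM, with or without inhibitor, and 6 µM Q-FRET substrate in 50 mM MOPS, 100 mM NaCl, pH 7.4, 0.002% Tween. Incubated at 37 °C for 3 h. Fluorescence (ex 328 / em 388 nm) was read at 0 and 3 h.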

[2] = target: Voltage-gated inwardly rectifying potassium channel KCNH2 (Homo sapiens, UniProt Q12809); assay: Binding affinity to human Erg
Cytochrome P450 3A4 = Cytochrome P450 3A4 (Homo sapiens, UniProt P08684); assay: Reversible inhibition of CYP3A4-mediated conversion of testosterone to 6-beta-hydroxy-testosterone after 30 mins; type: ADME
CYP3A4 = CYP3A4 (Homo sapiens, UniProt P08684); assay: Inhibition of CYP3A4 assessed as time dependent inhibition of conversion of testosterone to 6-beta-hydroxy-testosterone at 10 uM; type: ADME; conditions: probe testosterone
[3] = Oral bioavailability in Sprague-Dawley rat at 3 mg/kg; type: ADME, organism-based; conditions: in vivo
How it was run: (§1)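 Rats dosed orally at 3 mpk as a solution in 0.5% methyl cellulose.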

[4] = Clearance in Sprague-Dawley rat at 3 mg/kg, po and 0.5 mg/kg, iv; type: ADME, organism-based; conditions: in vivo
[5] = Half life in Sprague-Dawley rat at 3 mg/kg, po and 0.5 mg/kg, iv; type: ADME, organism-based; conditions: in vivo; how it was run: as §1
[6] = Volume of distribution at steady state in Sprague-Dawley rat at 3 mg/kg, po and 0.5 mg/kg, iv; type: ADME, organism-based; conditions: in vivo, read-out: Vdss
Rattus norvegicus [7] = assay: Antihypertensive activity in double transgenic rat assessed as decrease in blood pressure at 3 mg/kg, po; type: functional
[8] = AUC in Sprague-Dawley rat at 3 mg/kg, po; type: ADME, organism-based; parameters: dose 3 mg/kg, route oral; conditions: plasma; how it was run: as §1
Rattus norvegicus [9] = assay: Antihypertensive activity in double transgenic rat assessed as duration of decrease in blood pressure at 3 mg/kg, po; type: functional
Renin [10] = target: T1, Renin; assay: Inhibition of human recombinant renin using QXL520-Lys-His-Pro-Phe-His-Leu-Val-Ile-His-Lys-(5-FAM) as substrate pretreated for 10 mins measured after 1 hr by fluorescence analysis in presence of human plasma

Voltage-gated inwardly rectifying potassium channel KCNH2, sequence (Q12809 whole entry): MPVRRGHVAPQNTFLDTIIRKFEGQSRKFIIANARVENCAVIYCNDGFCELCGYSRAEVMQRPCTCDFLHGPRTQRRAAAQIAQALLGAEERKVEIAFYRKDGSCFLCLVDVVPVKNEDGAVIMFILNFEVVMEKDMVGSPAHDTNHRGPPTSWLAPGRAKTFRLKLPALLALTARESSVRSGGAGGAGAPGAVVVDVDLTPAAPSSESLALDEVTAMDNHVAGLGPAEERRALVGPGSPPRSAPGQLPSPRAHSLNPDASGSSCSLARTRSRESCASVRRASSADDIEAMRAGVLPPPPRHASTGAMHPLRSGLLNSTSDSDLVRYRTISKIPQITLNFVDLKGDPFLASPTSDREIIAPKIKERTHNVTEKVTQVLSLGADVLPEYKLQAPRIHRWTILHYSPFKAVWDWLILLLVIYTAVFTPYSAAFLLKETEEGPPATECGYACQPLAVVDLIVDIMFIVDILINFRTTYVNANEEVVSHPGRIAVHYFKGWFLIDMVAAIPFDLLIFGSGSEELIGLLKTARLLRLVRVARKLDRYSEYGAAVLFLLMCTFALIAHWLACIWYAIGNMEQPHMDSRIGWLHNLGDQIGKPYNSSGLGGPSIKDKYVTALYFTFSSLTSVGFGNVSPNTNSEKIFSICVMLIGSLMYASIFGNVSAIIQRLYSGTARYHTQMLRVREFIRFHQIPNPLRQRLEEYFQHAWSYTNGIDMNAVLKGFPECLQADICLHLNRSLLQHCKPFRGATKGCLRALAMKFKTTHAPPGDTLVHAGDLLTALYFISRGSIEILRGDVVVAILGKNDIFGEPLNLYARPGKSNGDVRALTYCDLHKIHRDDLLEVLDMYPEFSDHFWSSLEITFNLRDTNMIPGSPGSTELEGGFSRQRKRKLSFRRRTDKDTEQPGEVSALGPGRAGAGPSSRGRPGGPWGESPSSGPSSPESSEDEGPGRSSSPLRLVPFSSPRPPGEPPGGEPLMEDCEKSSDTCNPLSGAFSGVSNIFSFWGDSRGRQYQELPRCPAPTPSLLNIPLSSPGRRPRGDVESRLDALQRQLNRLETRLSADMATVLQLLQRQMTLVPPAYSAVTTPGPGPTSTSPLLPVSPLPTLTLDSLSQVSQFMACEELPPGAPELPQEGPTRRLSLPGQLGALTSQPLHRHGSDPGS
Cytochrome P450 3A4, sequence (P08684 whole entry): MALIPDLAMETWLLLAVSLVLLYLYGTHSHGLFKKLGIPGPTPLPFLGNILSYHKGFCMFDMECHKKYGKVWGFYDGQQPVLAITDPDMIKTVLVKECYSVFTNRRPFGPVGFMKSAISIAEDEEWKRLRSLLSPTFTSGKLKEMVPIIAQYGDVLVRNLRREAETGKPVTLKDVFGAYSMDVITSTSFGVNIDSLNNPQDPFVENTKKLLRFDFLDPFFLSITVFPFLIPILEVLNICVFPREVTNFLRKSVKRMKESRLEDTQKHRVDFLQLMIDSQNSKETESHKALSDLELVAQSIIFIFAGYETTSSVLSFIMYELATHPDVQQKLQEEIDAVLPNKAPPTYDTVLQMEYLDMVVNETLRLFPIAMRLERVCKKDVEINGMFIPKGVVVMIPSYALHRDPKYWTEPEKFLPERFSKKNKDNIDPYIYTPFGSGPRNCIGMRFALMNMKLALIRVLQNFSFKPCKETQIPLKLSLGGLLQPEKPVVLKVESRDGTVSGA
CYP3A4, sequence (P08684 whole entry): as above

Row | Structure (SMILES) | pIC50 (Renin [1]) | pIC50 (Cytochrome P450 3A4) | inhibition at 10 µM (CYP3A4) [%] | pKi [2] | further results
1 | O[C@]1(c2ccc(F)c(F)c2)CCNC[C@@H]1c1onc(-c2cccc3ccccc23)c1Br | 10.22 | < 4.30 | 67 | 5.38 | –
2 | CC(=O)NCCc1ccccc1-c1onc([C@H]2CNCC[C@]2(O)c2ccc(F)c(F)c2)c1Cl | 9.14 | < 4.30 | 74 | – | –
3 | CC(=O)NCCc1ccccc1-c1cc([C@H]2CNCC[C@]2(O)c2ccc(F)c(F)c2)no1 | 6.78 | 4.49 | 21 | – | pIC50 (Renin [10]): 6.48
4 | CC(=O)NCCc1ccccc1-c1onc([C@H]2CNCC[C@]2(C(N)=O)c2ccc(F)c(F)c2)c1Br | 9.66 | – | – | 4.52 | pIC50 (Renin [10]): 9.22
5 | CC(=O)NCCc1ccccc1-c1onc([C@H]2CNCC[C@]2(OCC(O)CO)c2ccc(F)c(F)c2)c1Br (stereo partly drawn) | – | < 4.30 | 18 | < 4.22 | bioavailability [3]: 0%; clearance [4]: 70 mL/min/kg; half-life [5]: 1.9 h; Vd [6]: 12 L/kg
6 | CC(=O)NCCc1cc(F)ccc1-c1onc([C@H]2CNCC[C@]2(O)c2ccc(F)c(F)c2)c1Br | – | 4.35 | 78 | – | pIC50 (Renin [10]): 9.15
7 | CC(=O)NCCc1ccccc1-c1noc([C@H]2CNCC[C@]2(O)c2ccc(F)c(F)c2)c1Br | – | 4.35 | 74 | – | –
8 | CC(=O)NCCc1ccccc1-c1onc([C@H]2CNCC[C@]2(O)c2ccc(F)c(F)c2)c1C(C)O (stereo partly drawn) | – | < 4.30 | 48 | – | –
9 | CC(=O)NCCc1ccccc1-c1onc([C@H]2CNCC[C@]2(O)c2ccc(F)c(F)c2)c1Br | 9.57 | 4.48 | 68 | – | bioavailability [3]: 16%; clearance [4]: 108 mL/min/kg; half-life [5]: 5.7 h; Vd [6]: 36 L/kg; Activity (Rattus norvegicus [7]): 44 mmHg; AUC [8]: 0.14 µM·h; Time (Rattus norvegicus [9]): 18 h

Continued, in another order:

Row | pIC50 (Renin [1]) | pIC50 (Cytochrome P450 3A4) | inhibition at 10 µM (CYP3A4) [%] | Structure (SMILES) | pKi [2] | further results
10 | – | 4.82 | 82 | O[C@]1(c2ccc(F)c(F)c2)CCNC[C@@H]1c1onc(-c2c(Cl)cccc2Cl)c1Br | 5.41 | –
11 | – | 4.70 | – | CC(=O)NCCc1ccccc1-c1ccc([C@H]2CNCC[C@@H]2c2ccc(F)c(F)c2)c(Cl)c1 | – | –
12 | 9.59 | 4.54 | 10 | COC[C@H](C)COCc1ccc([C@@]2(O)CCNC[C@@H]2c2noc(-c3ccccc3CCNC(C)=O)c2Br)cc1 | 4.51 | bioavailability [3]: 18%; clearance [4]: 124 mL/min/kg; half-life [5]: 1.4 h; Vd [6]: 12 L/kg; Activity (Rattus norvegicus [7]): 27 mmHg; AUC [8]: 0.13 µM·h; Time (Rattus norvegicus [9]): 8 h; pIC50 (Renin [10]): 9.17
13 | 8.94 | 4.74 | 76 | O[C@]1(c2ccc(F)c(F)c2)CCNC[C@@H]1c1onc(-c2ccccc2Cl)c1Br | – | –
14 | – | 4.77 | 60 | O[C@]1(c2ccc(F)c(F)c2)CCNC[C@@H]1c1cc(-c2c(Cl)cccc2Cl)on1 | 5.01 | pIC50 (Renin [10]): < 5.02
15 | – | 5.10 | 59 | O[C@]1(c2ccc(F)c(F)c2)CCNC[C@@H]1c1cc(-c2c(Cl)cccc2Cl)no1 | 5.55 | –
16 | 9.77 | 4.55 | 60 | CO[C@]1(c2ccc(F)c(F)c2)CCNC[C@@H]1c1noc(-c2ccccc2CCNC(C)=O)c1Br | – | –
17 | – | 5.52 | 22 | O[C@]1(c2ccc(F)c(F)c2)CCNC[C@@H]1c1cc(-c2ccc(F)cc2Br)no1 | 5.77 | –
18 | – | 4.70 | 77 | Cc1cccc(-c2noc([C@H]3CNCC[C@]3(O)c3ccc(F)c(F)c3)c2Br)c1C | 5.22 | –
19 | – | 5.15 | 36 | O[C@]1(c2ccc(F)c(F)c2)CCNC[C@@H]1c1cc(-c2ccc(F)cc2Cl)no1 | – | pIC50 (Renin [10]): < 5.02
20 | – | 4.72 | 60 | O[C@]1(c2ccc(F)c(F)c2)CCNC[C@@H]1c1onc(-c2cccc(Cl)c2Cl)c1Br | – | –
21 | – | 4.89 | 75 | CC(=O)NCCc1ccccc1-c1onc([C@H]2CNCC[C@@H]2c2ccc(F)c(F)c2)c1Br | 4.71 | –
22 | – | 5.10 | 32 | CC(=O)NCCc1ccccc1-c1onc([C@H]2CNCC[C@]2(O)c2ccc(F)c(F)c2)c1C(C)=O | – | –
